Results on 37 compounds are retold here after ChEMBL document CHEMBL4825712.

SMILES strings stand for the structures. Where only a bound is given, the exact number is not on record here.

One data set deals with Influenza A virus. Briefly: Antiviral activity against Influenza A virus A/WSN/33(H1N1) infected in human A549 cells assessed as viral replication measured after 24 hrs by immunofluorescence microscopy. The data set is classed as functional, organism-based. The settings on record: A/WSN/1933(H1N1); for IC50: A549, 24 h; for IC90: A549, time 24 hrs. The gist of the method: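 A549 cells were infected with A/WSN/33 at MOI 0.01 for 24 h, then fixed in 4% formaldehyde and permeabilized with 0.1% Triton X-100. They were immunostained for NP with an Alexa-488 secondary plus DAPI and imaged on an image cytometer. Percent infection = NP-positive cells divided by total cells.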

For another data set, the system named is A549. Kind of data set: Cytotoxicity against human A549 cells by MTT assay. The data set is classed as cell-based. The gist of the method: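 MTT assay run according to the manufacturer's instructions, concurrently with NP immunostaining of infected A549 cultures.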
(In general: Tetrazolium assays rely on reduction of a dye to a coloured formazan, in cell work by metabolically active cells.)

Data set [1] is described as follows: Selectivity index, ratio of CC50 for human A549 cells to IC50 for antiviral activity against Influenza A virus A/WSN/33(H1N1) infected in human A549 cells. The settings on record: read-out: Selectivity Index. The data set is classed as toxicity, cell-based. Summed up: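 Ratio of CC50 to IC50. IC50 came from A549 cells pretreated 2 h with compound, then infected 24 h with WSN-PB2-Nanoluc at MOI 0.02 and read by Nano-Glo luminescence. CC50 was measured by CellTiter-Glo.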

Consider `Cc1ccccc1NS(=O)(=O)c1cc(Cl)ccc1Cl`, for which, in the data set on Influenza A virus, the IC50 was over 5 µM and the IC90 was over 5 µM. In the data set on A549, this compound yielded a CC10 of over 5 µM and a CC50 of over 5 µM.

As to `CCN(c1ccc(F)cc1F)S(=O)(=O)c1cc(F)ccc1F`, in the data set on Influenza A virus, the IC50 was 3.4 µM and the IC90 is over 25 µM. For the same compound, the CC10 in the data set with A549 was over 25 µM. In addition, the selectivity ratio in data set [1] is over 7.

For the compound `Cc1cc(Cl)ccc1N(CCO)S(=O)(=O)c1cc(Cl)ccc1Cl`, in the data set on Influenza A virus, the IC50 was over 5 µM and the IC90 was over 5 µM. In the data set with A549, the CC10 was over 5 µM and the CC50 is over 5 µM.

Turning to `Cc1cc(Cl)ccc1N(CC1CC1)S(=O)(=O)c1cc(Cl)ccc1Cl`, in the data set on Influenza A virus, the IC50 amounted to 0.49 µM and the IC90 stood at 2.8 µM. In the data set on A549, this compound showed a CC10 of over 5 µM and a CC50 of over 5 µM. Besides, in data set [1], the selectivity ratio was over 10.

As for `COCCN(c1ccc(Cl)cc1C)S(=O)(=O)c1cc(Cl)ccc1Cl`, in the data set with Influenza A virus, the half-inhibitory concentration (IC50) was 1.2 µM and the IC90 was 6 µM. In the data set on A549, this compound had a CC10 of over 5 µM and a half-maximal cytotoxic concentration (CC50) of over 5 µM. For the same compound, in data set [1], the selectivity ratio is over 4.

Take `CCN(c1ccc(F)cc1F)S(=O)(=O)c1cc(F)ccc1Cl`: in the data set on Influenza A virus, the IC50 was determined as 0.22 µM and the IC90 turned out to be 9.8 µM. In addition, the selectivity ratio in data set [1] is over 114.

Take `CCN(c1ccc(Cl)cn1)S(=O)(=O)c1cc(Cl)ccc1Cl`: the IC50 with Influenza A virus was over 5 µM.

As for `CCN(c1ccc(F)cc1)S(=O)(=O)c1cc(Cl)ccc1Cl`, in the data set on Influenza A virus, the half-inhibitory concentration (IC50) is 0.068 µM and the IC90 came to 0.94 µM. Besides, in the data set with A549, the CC10 was over 5 µM and the CC50 is over 5 µM. Moreover, the selectivity ratio in data set [1] was over 74.

`CCN(c1ccc(CCNC(C)=O)cc1)S(=O)(=O)c1cc(Cl)ccc1Cl`: in the data set with Influenza A virus, the IC50 was over 25 µM and the IC90 was over 25 µM. In addition, in the data set with A549, the CC10 was over 25 µM and the 50% cytotoxic concentration (CC50) is over 25 µM.

Consider `Cc1ccccc1N(C)S(=O)(=O)c1cc(Cl)ccc1Cl`, for which, in the data set on Influenza A virus, the 50% inhibitory concentration (IC50) was over 5 µM and the concentration for an effect of 90% (IC90) was over 5 µM. In the data set with A549, the CC10 was over 5 µM and the CC50 was over 5 µM.

With `CCN(c1ccc(C)nc1)S(=O)(=O)c1cc(Cl)ccc1Cl`, the IC50 with Influenza A virus was over 5 µM.

In the case of `CCN(c1ccc(CC(=O)N2CCN(C)CC2)cc1)S(=O)(=O)c1cc(Cl)ccc1Cl`, in the data set with Influenza A virus, the IC50 was over 25 µM and the IC90 is over 25 µM. In the data set with A549, the CC10 was over 25 µM and the CC50 is over 25 µM.

For `CCN(c1ccc(CCO)cc1)S(=O)(=O)c1cc(Cl)ccc1Cl`, in the data set with Influenza A virus, the IC50 was over 25 µM and the IC90 is over 25 µM. In the data set with A549, this compound showed a CC10 of over 25 µM and a CC50 of over 25 µM.

With `CCN(c1ccc(F)cc1F)S(=O)(=O)c1ccc(Cl)cc1Cl`, in the data set on Influenza A virus, the IC50 is over 25 µM and the concentration for an effect of 90% (IC90) was over 25 µM. In addition, the CC10 with A549 was over 25 µM.

In the case of `C#CCN(c1ccc(Cl)cc1C)S(=O)(=O)c1cc(Cl)ccc1Cl`, in the data set with Influenza A virus, the IC50 was 0.12 µM and the IC90 came to 3.4 µM. In the data set on A549, this compound displayed a CC10 of over 5 µM and a cytotoxic concentration (CC50) of over 5 µM. For the same compound, the selectivity ratio in data set [1] was over 42.

Take `CCN(c1ccncc1Cl)S(=O)(=O)c1cc(Cl)ccc1Cl`: the IC50 with Influenza A virus is over 5 µM.

As to `CCN(c1ccc(Cl)cc1F)S(=O)(=O)c1cc(Cl)ccc1Cl`, in the data set on Influenza A virus, the IC50 worked out at 0.15 µM and the IC90 was found to be 1.8 µM. In the data set on A549, this compound gave a CC10 of over 5 µM and a CC50 of over 5 µM. The selectivity ratio in data set [1] was over 33.

For `CCN(c1ccc(F)cc1F)S(=O)(=O)c1ccc(Cl)c(Cl)c1`, in the data set on Influenza A virus, the IC50 was over 25 µM and the IC90 was over 25 µM. The same compound had a CC10 with A549 of over 25 µM.

For the compound `C=CCN(c1ccc(Cl)cc1C)S(=O)(=O)c1cc(Cl)ccc1Cl`, in the data set with Influenza A virus, the IC50 is 0.037 µM and the IC90 worked out at 0.43 µM. Also, in the data set with A549, the CC10 is over 5 µM and the CC50 was over 5 µM. For the same compound, the selectivity ratio in data set [1] is over 135.

In the case of `CCN(c1ccccc1)S(=O)(=O)c1cc(Cl)ccc1Cl`, in the data set with Influenza A virus, the IC50 stood at 0.86 µM and the IC90 is 6.9 µM. Besides, in the data set on A549, the CC10 is over 5 µM and the CC50 is over 5 µM. For the same compound, the selectivity ratio in data set [1] is over 6.

Take `CCN(c1ccc(F)cc1F)S(=O)(=O)c1c(Cl)cccc1Cl`: in the data set on Influenza A virus, the IC50 is over 25 µM and the IC90 is over 25 µM. Moreover, in the data set with A549, the CC10 was over 25 µM.

`CCN(c1ccc(CCN)cc1)S(=O)(=O)c1cc(Cl)ccc1Cl`: in the data set with Influenza A virus, the IC50 was over 25 µM and the IC90 was over 25 µM. For the same compound, in the data set with A549, the CC10 was over 25 µM and the CC50 is over 25 µM.

On to `CCN(c1ccc(F)cc1F)S(=O)(=O)c1cc(Cl)ccc1F`, for which, in the data set on Influenza A virus, the half-maximal inhibitory concentration (IC50) is 0.82 µM and the IC90 amounted to 18.5 µM. In addition, the selectivity ratio in data set [1] is over 30.

Take `CCOC(=O)Cc1ccc(N(CC)S(=O)(=O)c2cc(Cl)ccc2Cl)cc1`: in the data set with Influenza A virus, the IC50 was determined as 0.08 µM and the IC90 was determined as 5.7 µM. Also, in the data set on A549, the CC10 was over 5 µM and the CC50 was over 5 µM. Besides, in data set [1], the selectivity ratio was over 63.

Turning to `CCN(c1ccc(C)nn1)S(=O)(=O)c1cc(Cl)ccc1Cl`, the IC50 with Influenza A virus is over 5 µM.

Regarding `CCN(c1c(C)cc(Cl)cc1Cl)S(=O)(=O)c1cc(Cl)ccc1Cl`, in the data set on Influenza A virus, the IC50 is 0.39 µM and the IC90 was over 5 µM. In the data set on A549, this compound displayed a CC10 of over 5 µM and a half-maximal cytotoxic concentration (CC50) of over 5 µM. Besides, in data set [1], the selectivity ratio is over 13.

Turning to `CCN(c1ccc(F)cc1F)S(=O)(=O)c1ccccc1Cl`, in the data set on Influenza A virus, the half-maximal inhibitory concentration (IC50) was over 25 µM and the 90% effect concentration (IC90) was over 25 µM. The compound further gave a CC10 with A549 of over 25 µM.

In the case of `CCN(c1cnccc1C)S(=O)(=O)c1cc(Cl)ccc1Cl`, the IC50 with Influenza A virus was over 5 µM.

As for `CCN(c1c(F)cc(Cl)cc1F)S(=O)(=O)c1cc(Cl)ccc1Cl`, in the data set on Influenza A virus, the IC50 was 0.41 µM and the 90% effect concentration (IC90) is over 5 µM. In the data set on A549, this compound returned a CC10 of 0.025 µM and a CC50 of over 5 µM. Moreover, the selectivity ratio in data set [1] is over 12.

On to `CCN(c1ccc(F)cc1F)S(=O)(=O)c1cc(Cl)cc(Cl)c1`, for which the IC50 in the data set with Influenza A virus was determined as 0.75 µM. This compound also came in with a CC10 in the data set on A549 of 25 µM. Further, the selectivity ratio in data set [1] is over 33.

`CCN(c1ccccc1Cl)S(=O)(=O)c1cc(Cl)ccc1Cl`: in the data set with Influenza A virus, the IC50 came to 0.15 µM and the IC90 was determined as 1.5 µM. For the same compound, in the data set on A549, the CC10 is over 5 µM and the CC50 is over 5 µM. Moreover, in data set [1], the selectivity ratio is over 33.

As for `CCN(c1ccc(CC(=O)O)cc1)S(=O)(=O)c1cc(Cl)ccc1Cl`, in the data set with Influenza A virus, the IC50 is over 25 µM and the 90% effect concentration (IC90) is over 25 µM. Also, in the data set on A549, the CC10 was over 25 µM and the CC50 was over 25 µM.

With `CCN(c1cnc(C)cn1)S(=O)(=O)c1cc(Cl)ccc1Cl`, in the data set with Influenza A virus, the IC50 was over 5 µM.

`CCN(c1ccc(F)cc1F)S(=O)(=O)c1cccc(Cl)c1Cl`: in the data set with Influenza A virus, the IC50 was over 25 µM and the IC90 was over 25 µM. The compound further registered a CC10 in the data set with A549 of over 25 µM.

As to `CCN(c1ccc(F)cc1F)S(=O)(=O)c1ccccc1`, in the data set on Influenza A virus, the half-maximal inhibitory concentration (IC50) is over 25 µM and the IC90 was over 25 µM. The CC10 in the data set on A549 is over 25 µM.

Regarding `CCN(c1ccncc1F)S(=O)(=O)c1cc(Cl)ccc1Cl`, the IC50 in the data set with Influenza A virus was over 5 µM.

As to `CCN(c1cnc(C)nc1)S(=O)(=O)c1cc(Cl)ccc1Cl`, the IC50 with Influenza A virus is over 5 µM.

By IC50 is commonly meant the midpoint of a concentration-inhibition curve. Usually IC90 stands for the concentration needed for an effect of 90%. The term CC50 denotes the concentration that lowers cell viability or growth by half. Higher therefore signals lower toxicity to the cells.
